High-throughput results as filed in PubChem.
MDM2 E3 inh: inhibitors of human Mdm2 E3 ubiquitin ligase; Q00987; cell-based MDM2 ubiquitination luciferase reporter, 2 h; 0 = plate control, 100 = twice control, blank-subtracted; signal enhancement, % at 5 µM; 0.11% of 210,000 active; AID 1230;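 active = signal enhancement of 30% or more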;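 note: luminescence tracks abundance of the self-degrading MDM2-luciferase fusion protein; higher signal means inhibition of MDM2 E3 ligase activity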
Target sequence (Q00987 whole entry, looked up, the tested form may be a part): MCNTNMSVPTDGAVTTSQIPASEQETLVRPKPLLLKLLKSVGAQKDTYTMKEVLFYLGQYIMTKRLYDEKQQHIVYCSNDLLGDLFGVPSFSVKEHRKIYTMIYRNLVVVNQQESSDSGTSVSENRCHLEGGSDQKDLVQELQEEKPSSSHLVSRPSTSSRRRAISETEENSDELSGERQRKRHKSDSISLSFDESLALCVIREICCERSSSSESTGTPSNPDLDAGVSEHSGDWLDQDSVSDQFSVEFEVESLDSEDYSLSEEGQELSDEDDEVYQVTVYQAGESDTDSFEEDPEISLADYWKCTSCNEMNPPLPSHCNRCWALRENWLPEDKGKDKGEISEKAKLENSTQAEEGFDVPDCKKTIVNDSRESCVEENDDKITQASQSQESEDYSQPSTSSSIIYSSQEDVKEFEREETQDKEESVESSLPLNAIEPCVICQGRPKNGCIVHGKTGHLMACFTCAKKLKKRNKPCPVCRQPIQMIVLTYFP
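Material: stable MDM2–luciferase fusion reporter cells / Quantity: 2000 cells/well / Dosing: single 5 µM compound dose, 0.2% final DMSO / Buffer or medium: DMEM / Schedule: 4 h cell settling then 2 h compound exposure, 37 °C / Detection: luminescence with SteadyLite reagent, 15 min at room temperature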
Wee1 stabilizer: human Wee1 degradation inhibition, primary screen. AID 1321. HeLa Luc-Wee1K328M stability, luciferase luminescence; 100% = proteasome inhibitor MG132 effect. 1.2% of 220,000 active. P30291. reporter increase, % at 5 µM;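 active = activation above the mean of all tested compounds plus 3 SD, set per screening run, cut at about 8.8% in these data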;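 note: cells exposed to compound for 20 h before luminescence read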
Hsp70 act: transcriptional activators of Hsp70; activation, % at 10 µM; HeLa Hsp70 promoter luciferase reporter, luminescence; scaled: vehicle 0, proteasome-inhibitor control 100%; 0.04% of 200,000 active;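 active = activation above the mean across all tested compounds plus 3 SD, cutoff set per campaign, cut at about 5.5% in these data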
m-calpain inh: calpain II (pig) inhibition | purified calpain II, fluorogenic peptide substrate, 30 min | inhibition, % at 16 µM | 0.37% of 220,000 active;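 active = inhibition above about 50%, limit read from the data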
Pf gametocyte: inhibitors of late stage P. falciparum gametocyte viability. P. falciparum stage V gametocytes, ATP luminescence, 24 h. inhibition, % at 10.9 µM. 0.065% of 150,000 active;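 active = inhibition above the mean plus 3 SD of compounds within the control limits, set per campaign, cut at about 38% in these data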
Each line names hits and unclear results; the compound was inactive in the other large screens. This is a sample that favours compounds with a hit; in the whole collection about 1.5% have one here.

COc1ccc(-c2cc(-c3ccccc3)n[nH]2)c(O)c1	Wee1 stabilizer 10.2 (no result: Pf gametocyte)
CC12CCC(C(=O)Nc3ccccc3)(C(Br)C1=O)C2(C)C (stereo not given)	none
CN1CCN(c2ccc(S(=O)(=O)N3CCCCC3)cn2)CC1	none (no result: Pf gametocyte)
O=c1[nH]c2cc3c(cc2cc1CN(Cc1nnnn1CC1CCCO1)C1CCCC1)OCO3 (stereo not given)	MDM2 E3 inh 30.2
O=C(/C=C/c1ccc(Cl)c([N+](=O)[O-])c1)Nc1cccnc1	none (no result: Pf gametocyte)
CCOC(=O)c1cnc(-c2ccccc2)nc1N	none (no result: Pf gametocyte)
COc1cccc(/C=N/NC(=O)c2ccccc2N(Cc2ccccc2)S(=O)(=O)c2ccccc2)c1OC	none
Cc1ccc(NC(=O)C23CCC(C)(C(=O)[C@H]2Br)C3(C)C)cc1 (stereo not given in full)	Wee1 stabilizer 10.3 (no result: Hsp70 act)
COc1ccc(/C=N/NC(=O)CCC(=O)Nc2ccccc2)cc1OC	none
Nc1c(C2=NCCO2)nnn1Cc1ccccc1	Wee1 stabilizer 9.2
CC1=N/C(=C\c2ccccc2Cl)C(=O)O1	none (no result: MDM2 E3 inh, Wee1 stabilizer, Hsp70 act, m-calpain inh)
CN(C(=O)c1ccc(NC(=O)C2CCCN(C(=O)OC(C)(C)C)C2)cc1)C1CCC1 (stereo not given)	none (no result: MDM2 E3 inh, Wee1 stabilizer, Hsp70 act, m-calpain inh)
c1ccc2oc(-c3ccc(Nc4nc(N5CCOCC5)nc(N5CCOCC5)n4)cc3)nc2c1	none (no result: MDM2 E3 inh, Wee1 stabilizer, Hsp70 act, m-calpain inh)
O=C(c1ccc(COc2ccc(Cl)cc2)cc1)N1CCCCC1	m-calpain inh 58
N/C(=N\OC(=O)c1ccco1)c1ccccn1	Wee1 stabilizer 10.3
Cc1ccc(CN2CCNC(=O)C2CC(=O)NC2CCCCCC2)o1 (stereo not given)	none
COc1ccc(/C=C2/SC(=O)N(CCC(=O)Nc3ccc(C)cc3)C2=O)cc1OC	none
CCN1CCCC1CNC(=O)C1CCN(C(=O)c2cc3sccc3n2Cc2ccc(F)cc2)CC1 (stereo not given)	Wee1 stabilizer 12
Cc1ccc(Cl)c(OCC(=O)Nc2ccc3c(c2)OCCO3)c1	none
Cc1ccc(S(=O)(=O)N(C)c2ccc3c(ncn3C)c2[N+](=O)[O-])cc1	none (no result: MDM2 E3 inh, Wee1 stabilizer, Hsp70 act, m-calpain inh)
O=C1NC(c2ccc3c(c2)OCO3)Nc2ccccc21 (stereo not given)	Wee1 stabilizer 11
O=C(/C=C/c1ccc([N+](=O)[O-])cc1)Nc1cccnc1	Wee1 stabilizer 10.1
CC(C)(C)c1ccc(C(=O)NN2C(=O)CSC2=S)cc1	Wee1 stabilizer 10.8 (no result: Hsp70 act)
CC(=O)c1sc2nsc(SCCN3CCOCC3)c2c1N	Wee1 stabilizer 9.0 (no result: Hsp70 act)
COc1ccc(C2C(C(=O)N3CCN(C)CC3)c3cc(OC)c(OC)cc3C(=O)N2C)cc1 (stereo not given)	MDM2 E3 inh 30.6
COc1ccc(-c2nn(-c3ccccc3)cc2/C=N/n2cnnc2)cc1OC	Wee1 stabilizer 9.3 (no result: Pf gametocyte)
Cn1c(=O)oc2cc(S(=O)(=O)N3CCOCC3)ccc21	none (no result: Pf gametocyte)
Cc1ccccc1C(=O)NNc1ncnc2c1cnn2C	none
Cc1ccccc1C(=O)Oc1ccc(Sc2ccc(O)cc2)cc1	m-calpain inh 113.1
COC(=O)C1=C(C(=O)OC)[C@@H]2N(C)c3ccccc3[C@@]23C[C@@H](C(=O)OC)N=C3N1	none (no result: Wee1 stabilizer, Hsp70 act, Pf gametocyte)
Cc1ccc(NC(=O)COC(=O)C2=COCCO2)cc1	none (no result: Pf gametocyte)
CCCC1NC(C(=O)O)Cc2c1[nH]c1ccccc21 (stereo not given)	none (no result: MDM2 E3 inh, Wee1 stabilizer, Hsp70 act, m-calpain inh)
O=C(NCCCN1CCOCC1)c1cc(-c2ccc3c(c2)OCO3)nc2ccccc12	Wee1 stabilizer 10.7 (no result: Pf gametocyte)
O=C1COc2ccc(C(=O)COC(=O)Cc3ccccc3F)cc2N1	none
Cc1ccc(NC(=O)COC(=O)C2=COCCO2)c([N+](=O)[O-])c1	Wee1 stabilizer 9.3 (no result: Pf gametocyte)
Cn1ncc2c(NNC(=O)c3ccccc3Cl)ncnc21	Wee1 stabilizer 9.3
Cc1oc2c(c1C(=O)Nc1cccc3ccccc13)CCCC2	m-calpain inh 58
COc1cccc(-c2nnc3sc(-c4ccccc4)nn23)c1	none (no result: MDM2 E3 inh)
O=C(Cc1ccccc1)NC(NC(=S)Nc1cc(Cl)ccc1Cl)C(Cl)(Cl)Cl (stereo not given)	m-calpain inh 51
O=[N+]([O-])c1cc(/C=N/O)ccc1N1CCCC1	none
CCOC(=O)C1(Cc2ccccc2C)CCCN(S(=O)(=O)CC)C1 (stereo not given)	none (no result: MDM2 E3 inh, Wee1 stabilizer, Hsp70 act, m-calpain inh)
CCOC(=O)C1CCN(C(=S)Nc2cc(C)ccc2C)CC1	MDM2 E3 inh 98 (no result: Pf gametocyte)
COC(=O)CC(NS(=O)(=O)c1cccs1)c1cccc2ccccc12 (stereo not given)	m-calpain inh 59.6 (no result: Pf gametocyte)
Cc1nc(Nc2ccccc2)sc1C(=O)c1ccccc1	m-calpain inh 50.9 (no result: Hsp70 act)
